Results from ChEMBL document CHEMBL4513216, “Probing the Open Global Health Chemical Diversity Library for Multistage-Active Starting Points for Next-Generation Antimalarials” (ACS Infect Dis, 2020).

Experiment: Toxicity liver stage against HepG2, at 10uM
Format: cell-based
Parameters: test concentration 10 uM, cell line HepG2-A16-CD81EGFP
Settings: human, HepG2-A16-CD81EGFP cells; read-out: INHIBITION
Summary of the method: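 Uninfected HepG2-A16-CD81EGFP cells, 3 × 10^3 per well, 1536-well, plated on prespotted compound at 10 μM final, parasite-free screening media added to match infected plates; puromycin 10 μM positive, DMSO 0.5% negative; run in parallel with 48 h PbLuc assay at 37 °C, 5% CO2; viability by CellTiter-Glo luminescence, normalized to controls.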

Structure (SMILES)	cytotoxicity at 10 µM [%]
Cc1ccccc1CSCCn1nc2ccccn2c1=O	2.57
COCCN1C[C@H]2CN(Cc3cccc(OC(F)(F)F)c3)CCN2C1=O	2.67
CC1(C)CC(NC(=O)c2cnn(-c3ccccc3F)c2N)CC(C)(C)N1	-4.14
O=C(NCC(=O)N1CCCC1)c1nc(Cc2c(Cl)cccc2Cl)no1	2.63
O=C(NCCS(=O)(=O)N1CCN(c2ncccn2)CC1)C1CCCC1	-3.91
Fc1cnc(N2CC[C@@H](N3CCOCC3)[C@@H]2Cc2ccccc2)nc1	3.67
CN(C)CCNC(=O)c1ccc2c(-c3nccs3)noc2c1	9.28
COCCC1COC2(CCN(C(=O)C3CCCC3)CC2)C1 (centres undefined)	6.13
Cc1ccc2c(n1)N(CCn1cccn1)CCN(C(=O)NC(C)C)C2	13.3
CS(=O)(=O)N1CCc2sc(C(=O)NCc3ccccc3)cc21	0.997
O=c1cc(Cn2ccnc2)nc2n1CCCN(Cc1ccncc1)C2	-0.559
O=c1c2cnc(N3CCCCC3)nc2ccn1Cc1ccco1	-9.69
Cc1nc(C(=O)N2CCCC2c2cncc(CN3CCCC3)n2)co1 (centres undefined)	8.99
COCC(=O)N1CCCC1(C)c1nc(C)cc(O)n1 (centres undefined)	-28.5
CC(C)c1ncc(CNC2(c3ccc(Cl)cc3)CC2)cn1	-32.3
O=C(N[C@@H]1CCC[C@@H](N2CCOCC2)[C@@H]1O)c1cnn2cccnc12	-21.9
Cc1noc(C)c1-c1ccc(C2CCCN2C(=O)c2cnn(C)c2)nc1 (centres undefined)	-16.7
CCc1c(C)nc2cc(C3CCN(Cc4cccnc4)C3)nn2c1O (centres undefined)	-25.4
COc1ncccc1C(=O)Nc1cccc(C[S+](C)[O-])c1C (centres undefined)	2.28
CCS(=O)(=O)Nc1ccc2[nH]c(C3CCC3)nc2c1	-13.2
CC(NC(=O)c1ccoc1)C(=O)N(C)Cc1ccsc1 (centres undefined)	-1.77

Structure (SMILES)	cytotoxicity at 10 µM [%]
Cc1csc(CCNC(=O)c2ccc(N(C)C)c(F)c2)n1	7.15
CNS(=O)(=O)c1cccc(CNC(=O)CCc2ccsc2)c1	13.5
CCOCCNCC1CCN(CCO)CC1	-1.46
Cc1cccc(Oc2ccccc2CNC(=O)C2CCNC(=O)C2)c1 (centres undefined)	3.6
N#Cc1ccc(SCCC(=O)NC(N)=O)cc1	-2.66
Cc1noc(CCNC(=O)NCc2ccc(OC3CCCC3)cc2)n1	13.2
COc1ccsc1C(=O)NCCNc1ccccc1	-4.15
COc1ccc(CNC(=O)N2CCCC(Nc3ccccc3)C2)cn1 (centres undefined)	-4.57
CC(Oc1ccc(OCc2ncc(C(C)C)o2)cc1)C(N)=O (centres undefined)	-10.4
CCNC(=O)CCC(=O)NC(Cc1ccccc1)c1sccc1C (centres undefined)	-6.69
CC(=O)c1ccc(C(=O)Nc2ccnc(N(C)C)n2)cc1	2.49
CC(=O)N(C)Cc1cccc(NC(=O)CCCc2nc(C(C)C)no2)c1	-2.07
CC(=O)NCCOc1c(C)cccc1C	-2.33
COc1ccccc1NC(=O)NC(C)c1nc[nH]n1 (centres undefined)	2.8
O=C(CCc1ncc(-c2ccc(F)cc2)o1)NCCN1CCOCC1	10.6
O=S(=O)(CCCN1CCOC(Cn2cccn2)C1)c1ccccc1 (centres undefined)	-2.54
Cc1nn(C)c(N2CCOCC2)c1CNC(C(N)=O)c1ccccc1 (centres undefined)	-6.86
O=C(NCc1cccnc1)N1CCSCC1CCO (centres undefined)	-1.46
CC(C)c1nnc(NC(=O)N2CCCC2c2ccncc2)s1 (centres undefined)	5.6
Cc1cnc(C(C)(C)NC(=O)NCc2cccnc2OC(C)C)s1	8.46
CN1CCC(NC(=O)Nc2ccc(F)c(-n3cccc3)c2)C1=O (centres undefined)	-135

Structure (SMILES)	cytotoxicity at 10 µM [%]
CS(=O)(=O)NCC1CCCN(Cc2ccccc2F)C1 (centres undefined)	-3.65
CN1C(=O)CCN(C(=O)C2CC=CC2)c2ccccc21	8.96
O=C(NCc1ccncc1)N1CC(Cc2ccccc2F)C1	-8.85
COCCNC(=O)NC(=O)CNc1c(F)cccc1N1CCCC1	-2.05
CN(C)C(=O)C1CCN(C(=O)c2c[nH]c3cc(Cl)ccc23)CC1	-0.983
Cc1ccc(C(CNCc2ccncc2)N2CCOCC2)s1 (centres undefined)	-14.6
CCNC(=O)NC(=O)CSC(C)c1ccccc1F (centres undefined)	15.6
Cc1cccc(OCCC(=O)N(C)CCC#N)c1C	0.666
CC(C)(C(=O)NCC1CC1)c1ccccc1F	-5.47
Cc1nc(CN2C[C@@H]3CN(C(=O)c4cnccn4)C[C@@H]3C2=O)cs1	-74.5
Cc1nc2c(c(NCC(O)c3ccccc3Cl)n1)CCNCC2 (centres undefined)	-2.88
COC(=O)CNC(=O)c1ccc(OC2CCN(S(C)(=O)=O)CC2)c(Cl)c1	-4.52
CC(C)c1ccc(C#N)c(N2CC(C)(C)[C@@](C)(O)C2)n1	2.71
CC(C)CN1CC2(CCN(C(=O)c3cnccn3)CC2)CC1=O	2.46
Cc1ccsc1[C@@H]1CCN(C(=O)CCc2n[nH]c(C)c2C)C[C@H]1O	7.04
Cc1cc(C)c(C(=O)N2CCn3nc(C(=O)NCCN(C)C)cc3C2)[nH]1	-0.53
Cn1nnnc1SCCNC(=O)C1CCN(C(=O)C2CCCC2)CC1	-11.8
Cc1ccsc1CCNC(=O)CCC1CCCCN1C (centres undefined)	-3.13
CC(C)(CNC1CCCN(Cc2ccccc2F)C1)CN1CCOCC1 (centres undefined)	6.21
COCC(=O)N1C[C@H]2CNC[C@@]2(C(=O)NCc2c(C)noc2C)C1	0.753
O=S(=O)(NCCNc1ccc(-n2cccn2)nn1)c1ccccc1	-8.55

Structure (SMILES)	cytotoxicity at 10 µM [%]
Cc1ncsc1C(=O)N1CCc2[nH]nc(-c3ccc4c(c3)OCO4)c2C1	-141
COc1ccc(C(=O)N2CCN(C(=O)c3csc(C(C)C)n3)CC2)cc1	-10.4
Nc1cc(C(=O)NC2CCCN(CCCc3ccccc3)C2)ccn1 (centres undefined)	8.01
Cc1cc(N2CCCCCC2)n2nc(C)c(C)c2n1	-6.23
c1cc(CCN2CCN(c3ccc4nncn4n3)CC2)ccn1	4.76
Cc1ccccc1C1(C(=O)NCCN2CCOCC2)CCOCC1	-3.07
O=C(c1ccc2c(c1)CCO2)N1CCN(c2cnccn2)CC1	-14.4
O=C(NCCn1ccnc1)N1CCN(Cc2cccnc2)CC1	-4.64
Cc1cccc(C(=O)N2CCCN(Cc3cscn3)CC2)c1	-18.1
CCc1n[nH]c(C2CN(C(=O)c3ccnc(N(C)C)c3)CCO2)n1 (centres undefined)	6.66
O=C(CCNC(=O)c1ccoc1)NCc1ccccc1F	1.76
COc1ccc(CNCC(C)Oc2ccccn2)cc1Br (centres undefined)	-10.2
CCOc1ccc(CNCCCn2ccnc2)cc1Cl	-9.51
CC(=O)N1CCC[C@@H](NCc2cccc(F)c2)[C@@H]1c1ccc(C)s1	-24.2
N#Cc1ccc(CNCC2(c3ccccc3)CCOCC2)cc1	8.78
CCn1ncc2c1C(COC)N(C(=O)c1ccc3c(c1)OCO3)CC2 (centres undefined)	8.1
CC(=O)N1CCC2(CC1)CN(CC(C)C)CC21CCNC1=O (centres undefined)	-1.07
NC(=O)COc1ccc(CNCc2ccc(F)c(F)c2)cc1	-15.2
Fc1cnccc1CN1CCC2(CCN2c2ncccn2)C1 (centres undefined)	-111
COc1ncccc1CN1C[C@@H]2COC[C@]2(COc2ccccn2)C1	-3.87
Nc1ccnc(N2C[C@H]3CC[C@@H](C2)N(CC2CCC2)C3=O)n1	-0.253
